ChEMBL document CHEMBL1149316, “Bioisosteric modifications of 2-arylureidobenzoic acids: selective noncompetitive antagonists for the homomeric kainate receptor subtype GluR5” (J Med Chem, 2004)
The source made the active and inactive calls. No cut-off for these calls is given here.

target: Glutamate receptor ionotropic, kainate 2 (Homo sapiens, UniProt Q13002); experiment: Antagonist activity at human homomeric GluR6 expressed in HEK293 cells assessed as inhibition of intracellular calcium concentration by FLIPR assay; format: functional, cell-based; settings: not given
Outline: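 Stably transfected HEK293 cells were grown in DMEM with 10% FCS at 37 °C. Cells were plated on PEI-coated plates 24 h before loading with 2 μM Fluo-4-AM for 60 min at room temperature, then washed into Na⁺-free Ringer at pH 7.4. Test compound was preincubated 1.5 min, then 0.2 μM domoic acid (final) was added. The Ca²⁺ rise was read by FLIPR (ex 488 nm, em 510–570 nm). IC50 reported.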

Chain of Glutamate receptor ionotropic, kainate 2 (Q13002 whole entry): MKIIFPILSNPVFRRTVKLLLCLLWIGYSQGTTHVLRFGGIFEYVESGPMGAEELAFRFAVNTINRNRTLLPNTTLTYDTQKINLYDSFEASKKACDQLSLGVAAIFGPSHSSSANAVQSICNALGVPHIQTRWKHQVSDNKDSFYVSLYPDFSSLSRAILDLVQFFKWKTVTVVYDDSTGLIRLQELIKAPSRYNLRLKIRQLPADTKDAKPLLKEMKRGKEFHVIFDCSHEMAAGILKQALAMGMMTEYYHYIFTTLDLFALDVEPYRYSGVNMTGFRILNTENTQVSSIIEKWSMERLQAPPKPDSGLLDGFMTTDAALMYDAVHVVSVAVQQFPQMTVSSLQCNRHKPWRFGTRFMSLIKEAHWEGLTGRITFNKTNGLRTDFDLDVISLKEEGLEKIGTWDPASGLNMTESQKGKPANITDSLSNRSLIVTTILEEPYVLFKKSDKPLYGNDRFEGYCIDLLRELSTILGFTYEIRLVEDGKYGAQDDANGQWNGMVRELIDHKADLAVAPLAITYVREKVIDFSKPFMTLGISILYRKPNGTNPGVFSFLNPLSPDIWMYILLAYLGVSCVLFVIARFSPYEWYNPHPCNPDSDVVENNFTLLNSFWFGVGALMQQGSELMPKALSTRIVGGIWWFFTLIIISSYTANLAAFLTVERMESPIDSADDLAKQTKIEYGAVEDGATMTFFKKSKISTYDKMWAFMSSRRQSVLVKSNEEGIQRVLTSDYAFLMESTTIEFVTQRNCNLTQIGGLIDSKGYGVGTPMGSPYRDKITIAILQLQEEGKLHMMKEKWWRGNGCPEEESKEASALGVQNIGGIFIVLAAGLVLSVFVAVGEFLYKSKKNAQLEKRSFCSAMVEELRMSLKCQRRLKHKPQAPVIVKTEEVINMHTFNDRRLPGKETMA

IC50 [µM] | SMILES
> 10 | O=C(Nc1cccc(Br)c1)Nc1cc(Cl)ccc1-c1nnn[nH]1
> 30 | O=C(Nc1cccc(Br)c1)Nc1cc(Cl)ccc1-c1nc(=O)o[nH]1
> 50 | O=C(O)Cc1ccc(Cl)cc1NC(=O)Nc1cccc(Br)c1
37 | O=C(Nc1cccc(Br)c1)Nc1cc(Cl)ccc1S(=O)(=O)O

target: Glutamate receptor 3 (Rattus norvegicus, UniProt P19492); experiment: Antagonist activity at rat homomeric recombinant GluR3 expressed in HEK293 cells assessed as inhibition of intracellular calcium concentration by FLIPR assay; format: functional, cell-based; settings: not given
Outline: (§1)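 AMPA-subunit HEK293 lines were grown with 100 μg/mL SPD 502 in the medium. Cells were loaded with 2 μM Fluo-4-AM for 30 min at room temperature and washed into Na⁺-free Ringer at pH 7.4. All solutions contained 100 μM cyclothiazide. Test compound was preincubated 1.5 min before 25 μM Glu (final) was added. The Ca²⁺ rise was read by FLIPR at room temperature. Solvent (EtOH or DMSO) was ≤1.0%.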

IC50 [µM] | SMILES
> 100 | O=C(Nc1cccc(Br)c1)Nc1cc(Cl)ccc1-c1nnn[nH]1
> 100 | O=C(Nc1cccc(Br)c1)Nc1cc(Cl)ccc1-c1nc(=O)o[nH]1
> 100 | O=C(O)Cc1ccc(Cl)cc1NC(=O)Nc1cccc(Br)c1
> 100 | O=C(Nc1ccc2ccccc2c1)Nc1cc(Cl)ccc1C(=O)O
> 100 | O=C(Nc1cccc(Br)c1)Nc1cc(Cl)ccc1S(=O)(=O)O
> 100 | O=C(Nc1cccc(Br)c1)Nc1cc(Cl)ccc1C(=O)O

target: Glutamate receptor 4 (Rattus norvegicus) (UniProt P19493); experiment: Antagonist activity at rat homomeric recombinant GluR4 expressed in HEK293 cells assessed as inhibition of intracellular calcium concentration at 30 uM by FLIPR assay; format: functional, cell-based; settings: not given; outline: as §1
Sequence (P19493 whole entry): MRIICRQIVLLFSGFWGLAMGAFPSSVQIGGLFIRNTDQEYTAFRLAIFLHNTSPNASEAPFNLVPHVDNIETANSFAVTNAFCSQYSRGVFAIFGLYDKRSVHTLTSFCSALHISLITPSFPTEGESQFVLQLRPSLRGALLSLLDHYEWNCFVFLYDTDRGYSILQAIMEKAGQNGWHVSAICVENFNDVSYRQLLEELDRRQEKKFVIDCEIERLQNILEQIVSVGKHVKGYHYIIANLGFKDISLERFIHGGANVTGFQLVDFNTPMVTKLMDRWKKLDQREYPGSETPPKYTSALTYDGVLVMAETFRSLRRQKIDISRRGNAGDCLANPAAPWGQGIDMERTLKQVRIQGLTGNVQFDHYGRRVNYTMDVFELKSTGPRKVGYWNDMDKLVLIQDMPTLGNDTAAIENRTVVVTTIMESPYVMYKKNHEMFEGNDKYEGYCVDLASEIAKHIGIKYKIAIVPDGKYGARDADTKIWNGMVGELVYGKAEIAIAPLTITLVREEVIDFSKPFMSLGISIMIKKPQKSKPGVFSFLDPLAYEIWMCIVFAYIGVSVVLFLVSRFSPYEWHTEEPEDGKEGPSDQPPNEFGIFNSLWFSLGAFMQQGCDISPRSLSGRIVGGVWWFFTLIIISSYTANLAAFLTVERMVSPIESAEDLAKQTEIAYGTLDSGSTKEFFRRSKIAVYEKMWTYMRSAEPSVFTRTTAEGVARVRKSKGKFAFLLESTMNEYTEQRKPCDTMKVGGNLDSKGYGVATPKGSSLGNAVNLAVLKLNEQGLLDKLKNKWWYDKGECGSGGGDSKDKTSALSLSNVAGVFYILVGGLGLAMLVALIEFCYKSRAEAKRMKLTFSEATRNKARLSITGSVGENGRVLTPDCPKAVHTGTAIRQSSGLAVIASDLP

Activity | SMILES
inactive | O=C(Nc1cccc(Br)c1)Nc1cc(Cl)ccc1-c1nnn[nH]1
inactive | O=C(Nc1cccc(Br)c1)Nc1cc(Cl)ccc1-c1nc(=O)o[nH]1
inactive | O=C(O)Cc1ccc(Cl)cc1NC(=O)Nc1cccc(Br)c1
inactive | O=C(Nc1ccc2ccccc2c1)Nc1cc(Cl)ccc1C(=O)O
inactive | O=C(Nc1cccc(Br)c1)Nc1cc(Cl)ccc1C(=O)O

target: Glutamate receptor 1 (Rattus norvegicus) (UniProt P19490); experiment: Antagonist activity at rat homomeric recombinant GluR1 expressed in HEK293 cells assessed as inhibition of intracellular calcium concentration at 30 uM by FLIPR assay; format: functional, cell-based; settings: not given; outline: as §1
Sequence (P19490 whole entry): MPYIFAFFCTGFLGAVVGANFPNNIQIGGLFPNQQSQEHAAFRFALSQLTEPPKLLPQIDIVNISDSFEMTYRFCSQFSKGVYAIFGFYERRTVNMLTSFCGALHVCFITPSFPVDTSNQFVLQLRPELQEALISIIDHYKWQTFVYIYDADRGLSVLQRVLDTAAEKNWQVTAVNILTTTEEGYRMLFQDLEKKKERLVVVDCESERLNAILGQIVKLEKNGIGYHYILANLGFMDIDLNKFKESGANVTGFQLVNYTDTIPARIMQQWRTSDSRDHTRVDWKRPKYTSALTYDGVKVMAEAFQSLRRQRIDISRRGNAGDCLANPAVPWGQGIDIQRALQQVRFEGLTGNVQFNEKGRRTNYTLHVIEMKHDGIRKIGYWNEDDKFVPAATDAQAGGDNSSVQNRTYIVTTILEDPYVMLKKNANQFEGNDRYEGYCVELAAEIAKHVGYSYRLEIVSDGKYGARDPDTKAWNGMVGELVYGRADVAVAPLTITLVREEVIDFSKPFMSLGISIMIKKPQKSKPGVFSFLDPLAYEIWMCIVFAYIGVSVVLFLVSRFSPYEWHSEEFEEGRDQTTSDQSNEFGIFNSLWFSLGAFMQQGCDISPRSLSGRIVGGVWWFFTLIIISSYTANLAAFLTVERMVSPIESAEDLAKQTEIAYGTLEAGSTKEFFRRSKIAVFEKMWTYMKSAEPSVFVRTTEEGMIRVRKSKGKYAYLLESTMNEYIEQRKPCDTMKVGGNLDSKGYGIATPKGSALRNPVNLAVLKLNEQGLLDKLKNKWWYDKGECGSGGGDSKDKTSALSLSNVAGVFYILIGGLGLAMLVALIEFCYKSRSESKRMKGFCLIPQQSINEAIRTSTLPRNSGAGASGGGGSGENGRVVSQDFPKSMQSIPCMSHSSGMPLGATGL

Activity | SMILES
inactive | O=C(Nc1cccc(Br)c1)Nc1cc(Cl)ccc1-c1nnn[nH]1
inactive | O=C(Nc1cccc(Br)c1)Nc1cc(Cl)ccc1-c1nc(=O)o[nH]1
inactive | O=C(O)Cc1ccc(Cl)cc1NC(=O)Nc1cccc(Br)c1
inactive | O=C(Nc1ccc2ccccc2c1)Nc1cc(Cl)ccc1C(=O)O
inactive | O=C(Nc1cccc(Br)c1)Nc1cc(Cl)ccc1C(=O)O

target: Glutamate receptor 2 (Rattus norvegicus) (UniProt P19491); experiment: Antagonist activity at rat homomeric recombinant GluR2 expressed in HEK293 cells assessed as inhibition of intracellular calcium concentration at 30 uM by FLIPR assay; format: functional, cell-based; settings: not given; outline: as §1
Sequence (P19491 whole entry): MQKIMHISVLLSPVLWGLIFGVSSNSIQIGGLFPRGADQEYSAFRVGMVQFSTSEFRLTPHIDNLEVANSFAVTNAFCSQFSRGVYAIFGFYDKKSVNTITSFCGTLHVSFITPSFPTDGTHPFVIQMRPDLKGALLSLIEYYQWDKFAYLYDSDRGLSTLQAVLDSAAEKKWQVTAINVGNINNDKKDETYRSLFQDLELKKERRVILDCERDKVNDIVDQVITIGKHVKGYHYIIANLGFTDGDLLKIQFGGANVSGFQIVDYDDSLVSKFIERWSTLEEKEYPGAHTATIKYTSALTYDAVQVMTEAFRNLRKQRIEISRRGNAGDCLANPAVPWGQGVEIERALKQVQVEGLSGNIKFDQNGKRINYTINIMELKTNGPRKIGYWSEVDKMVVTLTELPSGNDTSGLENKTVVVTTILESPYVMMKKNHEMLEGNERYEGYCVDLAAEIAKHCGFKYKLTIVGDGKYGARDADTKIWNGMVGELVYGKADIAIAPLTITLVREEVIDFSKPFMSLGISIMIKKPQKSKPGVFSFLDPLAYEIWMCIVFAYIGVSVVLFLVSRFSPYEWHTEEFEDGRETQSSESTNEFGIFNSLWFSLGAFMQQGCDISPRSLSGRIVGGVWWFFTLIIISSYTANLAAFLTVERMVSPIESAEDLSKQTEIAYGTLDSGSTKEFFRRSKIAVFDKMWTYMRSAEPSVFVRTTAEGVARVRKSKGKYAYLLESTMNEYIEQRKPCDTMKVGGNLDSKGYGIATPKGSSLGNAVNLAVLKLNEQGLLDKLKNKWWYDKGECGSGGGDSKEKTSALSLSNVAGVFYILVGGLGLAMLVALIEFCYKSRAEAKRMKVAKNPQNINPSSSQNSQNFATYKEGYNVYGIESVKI

Activity | SMILES
inactive | O=C(Nc1cccc(Br)c1)Nc1cc(Cl)ccc1-c1nnn[nH]1
inactive | O=C(Nc1cccc(Br)c1)Nc1cc(Cl)ccc1-c1nc(=O)o[nH]1
inactive | O=C(O)Cc1ccc(Cl)cc1NC(=O)Nc1cccc(Br)c1
inactive | O=C(Nc1ccc2ccccc2c1)Nc1cc(Cl)ccc1C(=O)O
inactive | O=C(Nc1cccc(Br)c1)Nc1cc(Cl)ccc1C(=O)O

target: Glutamate receptor 4 (Rattus norvegicus, UniProt P19493); experiment: Antagonist activity at rat homomeric recombinant GluR4 expressed in HEK293 cells assessed as inhibition of intracellular calcium concentration by FLIPR assay; format: functional, cell-based; settings: not given; outline: as §1
Sequence (P19493 whole entry): as the sequence (P19493 whole entry) above

IC50 [µM] | SMILES
> 100 | O=C(Nc1cccc(Br)c1)Nc1cc(Cl)ccc1-c1nnn[nH]1
> 100 | O=C(Nc1cccc(Br)c1)Nc1cc(Cl)ccc1-c1nc(=O)o[nH]1
> 100 | O=C(O)Cc1ccc(Cl)cc1NC(=O)Nc1cccc(Br)c1
> 100 | O=C(Nc1ccc2ccccc2c1)Nc1cc(Cl)ccc1C(=O)O
> 100 | O=C(Nc1cccc(Br)c1)Nc1cc(Cl)ccc1S(=O)(=O)O
> 100 | O=C(Nc1cccc(Br)c1)Nc1cc(Cl)ccc1C(=O)O

target: Glutamate receptor 1 (Rattus norvegicus, UniProt P19490); experiment: Antagonist activity at rat homomeric recombinant GluR1 expressed in HEK293 cells assessed as inhibition of intracellular calcium concentration by FLIPR assay; format: functional, cell-based; settings: not given; outline: as §1
Sequence (P19490 whole entry): as the sequence (P19490 whole entry) above

IC50 [µM] | SMILES
> 100 | O=C(Nc1cccc(Br)c1)Nc1cc(Cl)ccc1-c1nnn[nH]1
> 100 | O=C(Nc1cccc(Br)c1)Nc1cc(Cl)ccc1-c1nc(=O)o[nH]1
> 100 | O=C(O)Cc1ccc(Cl)cc1NC(=O)Nc1cccc(Br)c1
> 100 | O=C(Nc1ccc2ccccc2c1)Nc1cc(Cl)ccc1C(=O)O
> 100 | O=C(Nc1cccc(Br)c1)Nc1cc(Cl)ccc1S(=O)(=O)O
> 100 | O=C(Nc1cccc(Br)c1)Nc1cc(Cl)ccc1C(=O)O

target: Glutamate receptor 2 (Rattus norvegicus, UniProt P19491); experiment: Antagonist activity at rat homomeric recombinant GluR2 expressed in HEK293 cells assessed as inhibition of intracellular calcium concentration by FLIPR assay; format: functional, cell-based; settings: not given
Outline: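 Cells were loaded with 2 μM Fluo-4-AM for 30 min at room temperature and washed into Na⁺-free Ringer at pH 7.4. All solutions contained 100 μM cyclothiazide. The Ca²⁺ rise was read by FLIPR at room temperature. Solvent (EtOH or DMSO) was ≤1.0%.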

Chain of Glutamate receptor 2 (P19491 whole entry): as the sequence (P19491 whole entry) above

IC50 [µM] | SMILES
> 100 | O=C(Nc1cccc(Br)c1)Nc1cc(Cl)ccc1-c1nnn[nH]1
> 100 | O=C(Nc1cccc(Br)c1)Nc1cc(Cl)ccc1-c1nc(=O)o[nH]1
> 100 | O=C(O)Cc1ccc(Cl)cc1NC(=O)Nc1cccc(Br)c1
> 100 | O=C(Nc1cccc(Br)c1)Nc1cc(Cl)ccc1S(=O)(=O)O
> 100 | O=C(Nc1cccc(Br)c1)Nc1cc(Cl)ccc1C(=O)O

target: Glutamate receptor 3 (Rattus norvegicus) (UniProt P19492); experiment: Antagonist activity at rat homomeric recombinant GluR3 expressed in HEK293 cells assessed as inhibition of intracellular calcium concentration at 30 uM by FLIPR assay; format: functional, cell-based; settings: not given; outline: as §1

Activity | SMILES
inactive | O=C(Nc1cccc(Br)c1)Nc1cc(Cl)ccc1-c1nnn[nH]1
inactive | O=C(Nc1cccc(Br)c1)Nc1cc(Cl)ccc1-c1nc(=O)o[nH]1
inactive | O=C(O)Cc1ccc(Cl)cc1NC(=O)Nc1cccc(Br)c1
inactive | O=C(Nc1ccc2ccccc2c1)Nc1cc(Cl)ccc1C(=O)O
inactive | O=C(Nc1cccc(Br)c1)Nc1cc(Cl)ccc1C(=O)O

target: T1, Glutamate receptor ionotropic, kainate 1 (Homo sapiens, UniProt P39086); experiment: Antagonist activity at human homomeric GluR5 expressed in HEK293 cells assessed as inhibition of intracellular calcium concentration by FLIPR assay; format: functional, cell-based; settings: not given
T1 sequence (P39086 whole entry): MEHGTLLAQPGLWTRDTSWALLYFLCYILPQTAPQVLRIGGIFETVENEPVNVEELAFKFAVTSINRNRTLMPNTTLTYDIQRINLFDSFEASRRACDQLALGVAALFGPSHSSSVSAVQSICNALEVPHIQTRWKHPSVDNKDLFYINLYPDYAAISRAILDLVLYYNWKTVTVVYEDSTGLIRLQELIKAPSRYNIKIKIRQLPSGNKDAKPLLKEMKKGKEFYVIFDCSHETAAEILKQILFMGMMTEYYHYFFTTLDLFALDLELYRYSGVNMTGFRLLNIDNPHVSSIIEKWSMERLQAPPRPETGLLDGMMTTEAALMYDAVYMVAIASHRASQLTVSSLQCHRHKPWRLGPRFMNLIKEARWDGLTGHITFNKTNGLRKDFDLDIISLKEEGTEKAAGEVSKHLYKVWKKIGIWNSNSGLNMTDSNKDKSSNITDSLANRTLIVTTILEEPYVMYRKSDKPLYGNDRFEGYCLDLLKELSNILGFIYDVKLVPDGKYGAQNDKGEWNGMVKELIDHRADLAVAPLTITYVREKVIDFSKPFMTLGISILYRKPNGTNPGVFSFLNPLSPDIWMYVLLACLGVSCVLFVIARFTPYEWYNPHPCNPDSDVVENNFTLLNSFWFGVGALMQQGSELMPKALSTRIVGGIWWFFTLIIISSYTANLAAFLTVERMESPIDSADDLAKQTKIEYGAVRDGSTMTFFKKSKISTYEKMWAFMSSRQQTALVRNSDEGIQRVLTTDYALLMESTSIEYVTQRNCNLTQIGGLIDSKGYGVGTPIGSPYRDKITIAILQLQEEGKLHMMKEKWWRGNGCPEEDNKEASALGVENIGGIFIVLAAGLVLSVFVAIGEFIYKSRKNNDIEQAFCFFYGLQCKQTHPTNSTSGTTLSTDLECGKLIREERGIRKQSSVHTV

SMILES | IC50 [µM]
Nc1ccc(Cl)cc1NC(=O)Nc1cccc(C(F)(F)F)c1 | > 30
O=C(Nc1cccc(Br)c1)Nc1cc(Cl)ccc1[N+](=O)[O-] | > 3
O=C(Nc1cccc(C(F)(F)F)c1)Nc1cc(Cl)ccc1CO | > 10
O=C(Nc1cccc(Br)c1)Nc1cc(Cl)ccc1-c1nnn[nH]1 | 2
O=C(Nc1cccc(Br)c1)Nc1cc(Cl)ccc1-c1nc(=O)o[nH]1 | 4.6
O=C(O)Cc1ccc(Cl)cc1NC(=O)Nc1cccc(Br)c1 | 3.6
O=C(Nc1cccc(C(F)(F)F)c1)Nc1cc(Cl)ccc1O | > 30
O=C(Nc1cccc(Br)c1)Oc1cc(Cl)ccc1C(=O)O | > 30
O=C(Nc1cccc(Br)c1)n1[nH]c(=O)c2ccc(Cl)cc21 | > 50
O=C(O)c1ccc(Cl)cc1Nc1c(Nc2cccc(Br)c2)c(=O)c1=O | > 30
O=C(Nc1cccc(Br)c1)Nc1cc(Cl)ccc1S(=O)(=O)O | 1.5
N#Cc1ccc(Cl)cc1NC(=O)Nc1cccc(C(F)(F)F)c1 | > 3
O=C(Nc1cccc(C(F)(F)F)c1)Nc1cc(Cl)ccc1[N+](=O)[O-] | > 3
COC(=O)c1ccc(Cl)cc1NC(=O)Nc1cccc(Br)c1 | > 30
O=C(O)CCc1ccc(Cl)cc1NC(=O)Nc1cccc(Br)c1 | > 30

tested on: Mus musculus; experiment: Effect on ATPA-induced rigidity in mouse dosed intravenously 30 mins before ATPA administration; format: functional; settings: iv
Outline: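 Female NMRI mice (20–25 g) received test substance iv (n = 8 per dose) 30 min before iv ATPA at 30 mg/kg. ATPA was given at 3 mg/mL in saline, pH 7. Rigidity was scored 30 min after ATPA as loss of righting and lack of movement on a 45° grid. Results were taken as the percent of mice rigid, and ED50 was derived.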

SMILES | ED50 [mg/kg]
O=C(Nc1cccc(Br)c1)Nc1cc(Cl)ccc1-c1nnn[nH]1 | 5.5
O=C(Nc1cccc(Br)c1)Nc1cc(Cl)ccc1-c1nc(=O)o[nH]1 | > 100
O=C(O)Cc1ccc(Cl)cc1NC(=O)Nc1cccc(Br)c1 | > 30
O=C(Nc1ccc2ccccc2c1)Nc1cc(Cl)ccc1C(=O)O | > 30
O=C(Nc1cccc(Br)c1)Nc1cc(Cl)ccc1S(=O)(=O)O | 29

target: T1, Glutamate receptor ionotropic, kainate 1; experiment: Displacement of [3HATPA from human recombinant GluR5; settings: not given
Outline: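 GluR5 HEK293 membranes were washed in 50 mM Tris-HCl (pH 7.1) at 0–4 °C and centrifuged at 27000g. 46–84 μg protein was incubated with 3 nM [³H]ATPA for 60 min at 2 °C. Nonspecific binding was defined with 0.6 mM Glu. Binding was stopped by rapid filtration and counted by liquid scintillation. Compounds were tested at 3–30 μM.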

IC50 [µM] | SMILES
> 30 | O=C(Nc1cccc(Br)c1)Nc1cc(Cl)ccc1-c1nnn[nH]1
> 30 | O=C(Nc1cccc(Br)c1)Nc1cc(Cl)ccc1-c1nc(=O)o[nH]1
> 30 | O=C(O)Cc1ccc(Cl)cc1NC(=O)Nc1cccc(Br)c1
> 30 | O=C(Nc1cccc(Br)c1)Nc1cc(Cl)ccc1S(=O)(=O)O
